Our source for the IC50 and microsomal CLint values is ChEMBL document CHEMBL2331413, “Novel in vivo active anti-malarials based on a hydroxy-ethyl-amine scaffold” (Bioorg Med Chem Lett, 2013).

Series [1] concerns Plasmodium falciparum. Put plainly: Antimalarial activity against chloroquine-resistant Plasmodium falciparum K1 infected in RBC by [3H]hypoxanthine incorporation assay in presence of 0.5 % albumax. The class given is functional, organism-based.
Series [2] has as its system Plasmodium falciparum. The series can be described thus: Antimalarial activity against chloroquine-sensitive Plasmodium falciparum NF54 infected in RBC after 72 hrs by [3H]hypoxanthine incorporation assay in presence of 50 % serum. It is filed as functional, organism-based.
Series [3] deals with Plasmodium falciparum. The series can be described thus: Antimalarial activity against chloroquine-sensitive Plasmodium falciparum NF54 infected in RBC after 48 hrs by [3H]hypoxanthine incorporation assay in presence of 0.5 % albumax. It is filed as functional, organism-based.
The test system of series [4] is Plasmodium falciparum. The series can be described thus: Antimalarial activity against chloroquine-sensitive Plasmodium falciparum NF54 infected in RBC after 72 hrs by [3H]hypoxanthine incorporation assay in presence of 0.5 % albumax. It is filed as functional, organism-based.
Series [5] deals with Plasmodium falciparum. The series can be described thus: Antimalarial activity against chloroquine-resistant Plasmodium falciparum K1 infected in RBC by [3H]hypoxanthine incorporation assay in presence of 50 % serum. It is filed as functional, organism-based.
For series [6], the system named is Plasmodium falciparum. The series can be described thus: Antimalarial activity against chloroquine-sensitive Plasmodium falciparum NF54 infected in RBC after 24 hrs by [3H]hypoxanthine incorporation assay in presence of 0.5 % albumax. It is filed as functional, organism-based.
Series [7] concerns Plasmodium berghei. Put plainly: Antimalarial activity against GFP-transfected Plasmodium berghei ANKA in mouse blood assessed as inhibition of schizont maturation compound incubated for 16 hrs followed by 8 hrs of [3H]hypoxanthine incorporation. It is filed as functional, organism-based.
Series [8] in a line: Metabolic stability in mouse liver microsomes. The class given is ADME, Microsome. The settings on record: read-out: Stability. In outline:
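In vitro metabolic stability was measured with a mouse liver microsomal preparation and expressed as intrinsic clearance in µl/(min mg).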
On the technique in general: Liver microsomes are vesicles of endoplasmic reticulum, rich in cytochrome P450 enzymes.

Molecules are shown by their SMILES. Where only a bound is given, the exact number is not on record here.

`CCCN(CCC)Cc1cc(Nc2ccc(C(=O)N[C@@H](Cc3ccccc3)[C@H](O)CN[C@H](C)c3ccccc3)cc2)ccc1O`: the IC50 (as a rule, the point on the concentration scale where inhibition reaches its midpoint) was 11 nM in series [1]; 13 nM in series [2]; 11 nM in series [3]; 9.4 nM in series [4]; < 7.8 nM in series [5]; 77 nM in series [6].

As for `CCCN(CCC)Cc1cc(C(=O)N[C@@H](Cc2ccccc2)[C@H](O)CN[C@H](C)c2ccccc2)ccc1O`, the IC50 in series [2] is 334 nM; in series [3], 83 nM; in series [4] it was 118 nM; in series [7], > 500 nM; in series [6] it was 151 nM.

With `C[C@@H](NC[C@@H](O)[C@H](Cc1ccccc1)NC(=O)c1cccc(S(=O)(=O)N2CCN(C)CC2)c1)c1ccccc1`, the IC50 in series [2] was 138 nM; in series [4] it was 98 nM. Moreover, in series [8], the microsomal CLint was 908 µL/min/mg.

Take `C[C@@H](NC[C@@H](O)[C@H](Cc1ccccc1)NC(=O)c1ccc(N(C)C2CCN(C)CC2)cc1)c1ccccc1`: the IC50 in series [1] was 7.1 nM; in series [2], 14 nM; in series [3] it was < 7.8 nM; in series [4], 4.4 nM; in series [6], > 500 nM. In series [8], the microsomal CLint turned out to be 71 µL/min/mg.

As to `CCCN(CCC)C(=O)c1cccc(C(=O)N[C@@H](Cc2ccccc2)[C@H](O)CN[C@H](C)c2ccccc2)c1`, the IC50 in series [2] was 10 nM; in series [3], < 3.1 nM; in series [4] it was 2 nM; in series [7], > 500 nM; in series [6] it was > 500 nM. The microsomal CLint in series [8] is > 1250 µL/min/mg.

As to `CCN(CC)Cc1ccc(Nc2ccc(C(=O)N[C@@H](Cc3ccccc3)[C@H](O)CN[C@H](C)c3ccccc3)cc2)cc1O`, the concentration for half-maximal inhibition (IC50) in series [2] was 9 nM; in series [3], 15 nM; in series [4], < 7.8 nM; in series [6], 65 nM.

For `CCN(CC)Cc1cc(CNC[C@@H](O)[C@H](Cc2ccccc2)NC(=O)c2ccc(N3CCN(C)CC3)cc2)ccc1O`, the IC50 in series [2] amounted to 167 nM; in series [3] it was 314 nM; in series [4], 333 nM; in series [6], 408 nM.

For the molecule `CCCN(CCC)Cc1cc(C(C)NC[C@@H](O)[C@H](Cc2ccccc2)NC(=O)c2ccc(N3CCN(C)CC3)cc2)ccc1O` (stereo not given in full), the half-maximal inhibitory concentration (IC50) was 62 nM in series [2], 75 nM in series [3], 89 nM in series [4] and 90 nM in series [6].

In the case of `C[C@@H](NC[C@@H](O)[C@H](Cc1ccccc1)NC(=O)c1ccc(NC2CCN(C)CC2)cc1)c1ccccc1`, the IC50 in series [1] is 7 nM; in series [2], 12 nM; in series [3], < 7.8 nM; in series [4], 4 nM; in series [5] it was 16 nM; in series [6], > 500 nM. Also, the microsomal CLint in series [8] turned out to be 76 µL/min/mg.

For the molecule `C[C@@H](NC[C@@H](O)[C@H](Cc1ccccc1)NC(=O)c1ccc(C(=O)N2CCN(C)CC2)cc1)c1ccccc1`, the half-inhibitory concentration (IC50) in series [2] was < 0.6 nM; in series [4] it was 0.6 nM; in series [7], > 500 nM; in series [6] it was > 500 nM. Moreover, the microsomal CLint in series [8] was 75 µL/min/mg.

`CN1CCN(c2ccc(C(=O)N[C@@H](Cc3ccccc3)[C@H](O)CNCc3ccc(O)c(CN4CCCC4)c3)cc2)CC1`: the 50% inhibitory concentration (IC50) in series [2] is 295 nM; in series [3], > 500 nM; in series [4] it was > 500 nM; in series [6] it was > 500 nM.

Consider `CCCN(CCC)Cc1cc(C2CCC(NC[C@@H](O)[C@H](Cc3ccccc3)NC(=O)c3ccc(N4CCN(C)CC4)cc3)CC2)ccc1O` (stereo not given in full), for which the IC50 in series [3] is 19 nM; in series [4], 19 nM; in series [7] it was 143 nM; in series [6], 20 nM. Besides, the microsomal CLint in series [8] stood at 74 µL/min/mg.

As for `C[C@@H](NC[C@@H](O)[C@H](Cc1ccccc1)NC(=O)c1cccc(O)c1CN1CCCCC1)c1ccccc1`, the IC50 is 5.9 nM in series [2]; < 7.8 nM in series [3]; 4.9 nM in series [4]; > 500 nM in series [7]; 235 nM in series [6].

With `CCCN(CCC)C(=O)c1ccc(C(=O)N[C@@H](Cc2ccccc2)[C@H](O)CN[C@H](C)c2ccccc2)cc1`, the IC50 in series [2] is 6.5 nM; in series [4], 1.6 nM; in series [7] it was > 500 nM; in series [6], > 500 nM. Also, the microsomal CLint in series [8] was > 1250 µL/min/mg.

In the case of `CCN(CC)Cc1cc(Nc2cccc(C(=O)N[C@@H](Cc3ccccc3)[C@H](O)CNC3CCCC3)c2)ccc1O`, the IC50 in series [1] is 30 nM; in series [2] it was 67 nM; in series [4] it was 23 nM; in series [5], 127 nM.

`CCCN(CCC)Cc1ccc(Nc2ccc(C(=O)N[C@@H](Cc3ccccc3)[C@H](O)CN[C@H](C)c3ccccc3)cc2)cc1O`: the 50% inhibitory concentration (IC50) in series [2] was found to be 20 nM; in series [4] it was 22 nM; in series [6] it was 77 nM.

Regarding `CCCN(CCC)C(=O)c1cccc(C(=O)N[C@@H](Cc2ccccc2)[C@H](O)CNC2CCCC2)c1`, the IC50 in series [1] stood at 12 nM; in series [4], 7.1 nM; in series [5] it was 36 nM.

As to `CCN(CC)Cc1cc(C(=O)N[C@@H](Cc2ccccc2)[C@H](O)CN[C@H](C)c2ccccc2)ccc1O`, the IC50 in series [2] is > 500 nM; in series [3], 305 nM; in series [4] it was 357 nM; in series [6] it was 380 nM.

On to `CCN(CC)Cc1cc(Nc2ccc(C(=O)N[C@@H](Cc3ccccc3)[C@H](O)CN[C@H](C)c3ccccc3)cc2)ccc1O`, for which the IC50 was 3.6 nM in series [2], < 7.8 nM in series [3], 8.3 nM in series [4] and 133 nM in series [6].

For the molecule `C[C@@H](NC[C@@H](O)[C@H](Cc1ccccc1)NC(=O)c1ccc(CN2CCCCC2)c(O)c1)c1ccccc1`, the IC50 in series [1] is < 7.8 nM; in series [2] it was 5.9 nM; in series [4], 4.9 nM; in series [5], 7.8 nM.

As to `C[C@@H](NC[C@@H](O)[C@H](Cc1ccccc1)NC(=O)c1ccc(Nc2ccc(O)c(CN3CCCC3)c2)cc1)c1ccccc1`, the IC50 in series [1] was < 7.8 nM; in series [2] it was 4.9 nM; in series [3], < 7.8 nM; in series [4], 17 nM; in series [5] it was < 7.8 nM; in series [6] it was 174 nM.

Consider `CCN(CC)Cc1cc(Nc2ccc(C(=O)N[C@@H](Cc3ccccc3)[C@H](O)CNC3CCCC3)cc2)ccc1O`, for which the IC50 in series [1] was 54 nM; in series [2], 51 nM; in series [4], 78 nM; in series [5] it was 44 nM.

As to `C[C@@H](NC[C@@H](O)[C@H](Cc1ccccc1)NC(=O)c1cccc(C(=O)N2CCCCCC2)c1)c1ccccc1`, the figures for the IC50 in series [2] and in series [4] were 13 nM and 3.8 nM, respectively.

Consider `CCCN(CCC)C(=O)c1cccc(C(=O)N[C@@H](Cc2ccccc2)[C@H](O)CNC(C)(C)c2ccc3ccccc3c2)c1`, for which the values for the half-inhibitory concentration (IC50) in series [2] and in series [4] were 143 nM and 45 nM, respectively.

On to `CC(NC[C@@H](O)[C@H](Cc1ccccc1)NC(=O)c1ccc(N2CCN(C)CC2)cc1)c1ccc(O)c(CN2CCCCC2)c1` (stereo not given in full), for which the values for the IC50 in series [2] and in series [4] were 125 nM and 203 nM, respectively.

On to `CCCN(CCC)C(=O)c1cccc(C(=O)N[C@@H](Cc2ccccc2)[C@H](O)CNC(C)(C)c2cccc(F)c2)c1`, for which the values for the IC50 in series [2] and in series [4] were 50 nM and 9.6 nM, respectively.

In the case of `CN1CCN(c2ccc(C(=O)N[C@@H](Cc3ccccc3)[C@H](O)CNCc3ccc(O)c(CN4CCCCC4)c3)cc2)CC1`, the half-inhibitory concentration (IC50) in series [1] was found to be 36 nM; in series [2], 57 nM; in series [3], 102 nM; in series [4] it was 120 nM; in series [5], 28 nM; in series [6], 158 nM.

`CCCN(CCC)C(=O)c1cccc(C(=O)N[C@@H](Cc2ccccc2)[C@H](O)CNC2CCOCC2)c1`: the 50% inhibitory concentration (IC50) in series [2] was found to be 34 nM; in series [4], 16 nM.

As for `CCCN(CCC)C(=O)c1cccc(C(=O)N[C@@H](Cc2ccccc2)[C@H](O)CNCCCc2ccccc2)c1`, the concentration for half-maximal inhibition (IC50) is 126 nM in series [2] and 43 nM in series [4].

Regarding `CCCN(CCC)C(=O)c1cccc(C(=O)N[C@@H](Cc2ccccc2)[C@H](O)CNC2(c3ccccc3)CCCC2)c1`, the IC50 in series [2] is 168 nM; in series [4], 12 nM.

In the case of `CCCN(CCC)C(=O)c1cccc(C(=O)N[C@@H](Cc2ccccc2)[C@H](O)CN[C@H](C)C2CCCCC2)c1`, the IC50 was determined as 48 nM in series [2] and 11 nM in series [4].

Consider `CCCN(CCC)Cc1cc(CNC[C@@H](O)[C@H](Cc2ccccc2)NC(=O)c2ccc(Nc3ccnc(C)c3)cc2)ccc1O`, for which the IC50 came out at 149 nM in series [1], 80 nM in series [2], 158 nM in series [4] and 93 nM in series [5].

Consider `C[C@@H](NC[C@@H](O)[C@H](Cc1ccccc1)NC(=O)c1ccc(C(=O)N2CCCCC2)cc1)c1ccccc1`, for which the IC50 in series [2] is 1.3 nM; in series [4], 0.9 nM; in series [7] it was > 500 nM; in series [6], > 500 nM. In series [8], the microsomal CLint was 860 µL/min/mg.

Consider `CCCN(CCC)C(=O)c1cccc(C(=O)N[C@@H](Cc2ccccc2)[C@H](O)CNC(C)(C)c2ccc(F)cc2)c1`, for which the IC50 in series [2] is 110 nM; in series [4], 24 nM.

With `CCCN(CCC)C(=O)c1cccc(C(=O)N[C@@H](Cc2ccccc2)[C@H](O)CNC2(c3ccccc3)CC2)c1`, the values for the IC50 in series [2] and in series [4] were 435 nM and 116 nM, respectively.

Turning to `CCCN(CCC)C(=O)c1cccc(C(=O)N[C@@H](Cc2ccccc2)[C@H](O)CN[C@@H](C)C2CCCCC2)c1`, the IC50 is 466 nM in series [2] and 324 nM in series [4].

Turning to `CCCN(CCC)C(=O)c1cccc(C(=O)N[C@@H](Cc2ccccc2)[C@H](O)CNC(C)(C)c2cccc(C#N)c2)c1`, the IC50 in series [2] is 8.6 nM; in series [4], < 1.5 nM.
